The values that follow come from ChEMBL document CHEMBL2163306, “Synthesis of new chiral xanthone derivatives acting as nerve conduction blockers in the rat sciatic nerve” (Eur J Med Chem, 2012).

The source made the active and inactive calls. The rule behind the calls is not given here.

The nature of series [1]: Antihemolytic activity against hypotonic hemolysis in Wistar rat erythrocytes at 100 uM after 10 mins relative to control. Type of series: functional, Erythrocyte. Put shortly: (§1)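 Blood was taken by puncture from urethane-anaesthetized (1.2 g/kg) Wistar rats and heparinised. After centrifugation, plasma and leukocyte layer were removed and cells were resuspended in 154 mM NaCl/10 mM phosphate buffer pH 7.0. The suspension was added to drug dilutions in hypotonic NaCl/phosphate buffer pH 7.0 (NaCl 63–67 mM for 50% haemolysis) and held 10 min at room temperature. It was then spun, and supernatant haemoglobin was read at 540 nm. Run in duplicate; expressed as relative haemolysis.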

In series [2] the test system is Erythrocyte. Put plainly: Antihemolytic activity against hypotonic hemolysis in Wistar rat erythrocytes after 10 mins. Type of series: functional, cell-based. An outline of the steps: as §1
The subject of series [3] is Sciatic nerve. Nature of the series: Inhibition of amplitude of compound action potential in isolated Wistar rat sciatic nerve at 0.1 to 3 uM after 15 mins by electrophysiology assay. Type of series: functional, tissue-based. Put shortly: (§2)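 Sciatic nerve bundles 3–4 cm long came from adult Wistar rats (200–400 g). Drugs in Tyrode's solution were applied cumulatively (0.100–3.00 µM) at 1 mL/min flow, with at least 15 min contact each. Blockade was taken as percentage decrement in compound action potential amplitude versus control. Solvent was at most 0.05% v/v.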

The test system of series [4] is Erythrocyte. Put plainly: Antihemolytic activity against hypotonic hemolysis in Wistar rat erythrocytes at 0.3 to 1 uM after 10 mins. It counts as functional, cell-based. An outline of the steps:
as §1

Series [5] in a line: Toxicity in isolated Wistar rat sciatic nerve assessed as axonal damage by LDH assay. Type of series: tissue-based. Particulars: ex_vivo. Put shortly: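 Neuronal damage in isolated Wistar rat sciatic nerve bundles was gauged from LDH activity leaked into the incubation medium over time, following the Bergmeyer method.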
For series [6], the system named is Sciatic nerve. Put plainly: Inhibition of amplitude of compound action potential in isolated Wistar rat sciatic nerve after 15 mins by electrophysiology assay. Type of series: functional, tissue-based. Put shortly: as §2
Series [7] deals with Erythrocyte. Nature of the series: Antihemolytic activity against hypotonic hemolysis in Wistar rat erythrocytes at 0.1 to 100 uM after 10 mins. It counts as functional, cell-based. Put shortly:
as §1

The subject of series [8] is Erythrocyte. Nature of the series: Antihemolytic activity against hypotonic hemolysis in Wistar rat erythrocytes at 0.1 to 30 uM after 10 mins. Type of series: functional, cell-based. Put shortly:
as §1

For series [9], the system named is Erythrocyte. Nature of the series: Antihemolytic activity against hypotonic hemolysis in Wistar rat erythrocytes at 100 uM after 10 mins relative to sucrase. It counts as functional, cell-based. An outline of the steps:
as §1

Series [10] relates to Erythrocyte. Nature of the series: Antihemolytic activity against hypotonic hemolysis in Wistar rat erythrocytes at 0.1 to 1 uM after 10 mins. Type of series: functional, cell-based. An outline of the steps:
as §1

Regarding `CCCCOc1cc(C(=O)NCCN(CC)CC)c2ccccc2n1` [DIBUCAINE], the Ratio in series [1] is 0.421. Moreover, the Activity result in [2] is “Dose-dependent effect”. Besides, the inhibition result in [3] was “Active”.
Regarding `COc1ccc2c(=O)c3cc(C(=O)N[C@@H](C)c4ccc(C)cc4)ccc3oc2c1`, in series [4], the outcome was Active. In addition, the Ratio in [1] amounted to 0.967. Moreover, in series [5], the Activity entry is reported as “Non-toxic”. Also, the inhibition result in [6] is “Dose-dependent effect”.
`OC[C@H]1O[C@@](CO)(O[C@H]2O[C@H](CO)[C@@H](O)[C@H](O)[C@H]2O)[C@@H](O)[C@@H]1O`: in series [7], the result was Active. Besides, the inhibition entry in [3] was “inactive”.
With `O=c1c2ccccc2oc2ccccc12` [XANTHONE], the result in series [8] was inactive. Further, the Ratio in series [1] was 0.686.
For the compound `COc1ccc2c(=O)c3cc(C(=O)N[C@H](CO)CC(C)C)ccc3oc2c1`, the result in series [4] was Active. Besides, in [5], the Activity result is on record as “Non-toxic”. In [6], the inhibition entry is “Dose-dependent effect”.
Take `COc1ccc2c(=O)c3cc(C(=O)N[C@H](CO)C(C)C)ccc3oc2c1`: the result in [9] and in [10] was Active. Moreover, the Activity entry in series [5] is “Non-toxic”. Moreover, in series [6], the inhibition entry is “Dose-dependent effect”.
